# The list is not random: actives were taken first. Their share in the collection is about 2.3%.
# STEP inh – STEP (human) phosphatase inhibition | inhibition, % at 20 µM | P54829 | recombinant STEP, OMFP fluorogenic substrate, fluorescence | hit rate 0.25% among 360,000 | AID 588621;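 active means inhibition at 20 µM, scaled per plate between control wells, above about 37%, limit read from the data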;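 further: 0% = DMSO with enzyme and substrate and 100% = substrate only without enzyme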
# Target sequence (P54829 whole entry, looked up): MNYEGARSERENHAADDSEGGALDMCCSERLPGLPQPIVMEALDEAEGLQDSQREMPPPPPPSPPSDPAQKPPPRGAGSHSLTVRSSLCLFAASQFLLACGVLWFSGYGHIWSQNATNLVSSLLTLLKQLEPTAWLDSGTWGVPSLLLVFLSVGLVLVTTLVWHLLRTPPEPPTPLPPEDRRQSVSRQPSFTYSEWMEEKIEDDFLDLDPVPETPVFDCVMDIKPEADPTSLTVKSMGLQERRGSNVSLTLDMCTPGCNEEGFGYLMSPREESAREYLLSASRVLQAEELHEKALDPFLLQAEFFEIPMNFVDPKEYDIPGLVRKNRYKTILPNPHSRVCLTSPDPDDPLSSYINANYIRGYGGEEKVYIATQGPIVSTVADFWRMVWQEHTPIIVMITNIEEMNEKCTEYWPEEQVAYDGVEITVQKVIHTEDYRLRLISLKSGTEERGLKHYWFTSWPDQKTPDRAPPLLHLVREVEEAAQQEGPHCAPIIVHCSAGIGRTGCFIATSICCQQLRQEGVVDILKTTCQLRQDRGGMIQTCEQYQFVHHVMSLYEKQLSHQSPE
#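 System: isolated STEP enzyme; schedule: 20 min enzyme reaction at room temperature, protected from light; medium: Bis-Tris buffer pH 6.0, 2.5 mM DTT, 0.005% Tween 20; signal: fluorescence, 480/540 nm; dosing: single compound dose of 20 µM, 1% DMSO final; also added: OMFP substrate, 25 µM final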
# LMPTP inh – LMPTP (human) inhibition; P24666; recombinant LMPTP-A, OMFP fluorogenic substrate, fluorescence intensity; inhibition, % at 20 µM; hit rate 0.22% among 360,000; AID 651560;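 active means compounds that cut the enzyme signal by at least half of the control window in the single-dose screen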;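 further: plate controls were DMSO wells with enzyme plus substrate for no effect and substrate without enzyme for full effect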
#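 Assay system: LMPTP-A, protein tyrosine phosphatase of low molecular weight / Medium: pH 6.0 Bis-Tris buffer with DTT and Triton X-100 / Schedule: 50 min enzyme reaction at room temperature, protected from light / Measured by: endpoint fluorescence intensity from OMFP dephosphorylation / Read-out basis: % inhibition relative to no-enzyme and uninhibited control wells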
# Scp1 inh – Scp-1 (human) phosphatase inhibition. Q9GZU7. Recombinant Scp1, phosphopeptide, malachite green phosphate absorbance. inhibition, % at 20 µM. hit rate 0.88% among 340,000;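 active means inhibition above about 50% at 20 µM, limit read from the data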;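 further: plate controls were DMSO wells with enzyme for no effect and wells lacking enzyme for full effect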
#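 Test system: SCP-1 phosphatase catalytic domain, residues 76-261; measured by: colorimetric phosphate reagent with accelerator and stabiliser, absorbance at 630 nm; timing: enzyme reaction 45 min at room temperature, colour 5 min, stabilisation 30 min; also added: Phosphorylated 17-residue peptide substrate; compound dosing: one concentration, 20 µM, with 1.0% DMSO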
# Rpn11 inh – blocks the human proteasome subunit Rpn11; O00487; human 26S proteasome, Ub4-pepOG fluorescence polarization; 20S core pre-blocked with epoxomicin; inhibition, % at 20 µM; hit rate 0.59% among 360,000; AID 588493;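 active means inhibition at 20 µM, scaled to each plate's controls, above about 33%, limit read from the data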
# SUMO1 PPI mod – alters human SUMO1 binding to SIM partners; P63165; SUMO1 binding to a labelled peptide, TR-FRET, 1 h; inhibition, % at 20 µM; hit rate 0.33% among 360,000; in the data active means inhibition above about 37%
# Target sequence (P63165 whole entry, looked up): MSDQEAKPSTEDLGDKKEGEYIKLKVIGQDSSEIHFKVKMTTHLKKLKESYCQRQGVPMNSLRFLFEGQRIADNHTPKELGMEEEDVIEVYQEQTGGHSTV
# DNMT1 block – blocks human DNA methyltransferase DNMT1 | DNMT1 molecular beacon, Hinp1I cleavage, fluorescence | inhibition (reported as % activation of signal), % at 10 µM | hit rate 0.83% among 360,000 | AID 588458; in the data active means inhibition above about 50%
# DNMT1 interf DR – beacon fluorescence artifact, dose response counter-screen; shares compounds with DNMT1 block; molecular beacon fluorescence, spectral interference counter-screen; IC50, µM; 200 tested, under 10 active; AID 602382; call rule not given here
# DNMT1 inh conf – confirmation of human DNMT1 inhibitors | shares compounds with DNMT1 block | DNMT1 molecular beacon HinP1I cleavage, fluorescence | inhibition, % at 10 µM | hit rate 8% among 2,300;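 active means average inhibition of at least 30% in the single-concentration confirmation test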
# DNMT1 interf – beacon fluorescence artifact counter-screen. DNMT1 molecular beacon spectral interference counterscreen, fluorescence 485/520. hit rate 1% among 2,300. shares compounds with DNMT1 block. activation (fluorescence interference), % at 10 µM;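 active means activation of at least 30% at 10 µM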;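 further: DNMT1 catalytic domain with a HinP1I cleavage step and a FAM/dabcyl DNA beacon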
# Numbers without * were called inactive; . = not tested or not shown.
SMILES,STEP inh,LMPTP inh,Scp1 inh,Rpn11 inh,SUMO1 PPI mod,DNMT1 block,DNMT1 inh conf,DNMT1 interf,others
COC(=O)Cn1c(=NC(=O)c2sc3ccccc3c2Cl)sc2cc(S(N)(=O)=O)ccc21,4,33,1,-9,-5,66*,3,-10,
CCOc1ccc(OCc2ccc(C(=O)NC(C)(C)C)o2)cc1,3,-1,6,-2,0,49,9,2,
CC(=O)c1cccc(CN2CCC(n3nccc3NC(=O)c3ccc4c(c3)OCO4)CC2)c1,-2,0,-15,-1,6,3,.,.,
O=c1c2c([nH]c3ccccc13)C(=C1CCCC1)CC2,10,59*,7,13,28,92*,7,4,
Cc1ccc(C2(C(F)(F)F)NC(=O)N3CCN=C3S2)cc1 (stereo unspecified),3,-5,-7,22,35,95*,4,5,
Cc1cccc(NC(=S)N(C)C)c1C,-3,-1,-11,-1,-3,3,.,.,
CCCCNC(=O)O/N=C(\N)CS(=O)(=O)C(C)(C)C,5,-2,7,1,4,1,.,.,
CCOc1cc(-c2cc(-c3ccc(N)cc3)nc(N)c2C#N)ccc1O,-2,7,-12,4,-2,-23,.,.,
Cc1cccc(NC(=S)NC2CC3CCCC(C2)N3Cc2cccs2)c1 (stereo unspecified),5,-2,1,-14,2,84*,3,1,
O=C(Nc1ccc(S(=O)(=O)NCc2ccccc2)cc1)C1CCCCC1,1,2,-4,-3,-6,1,.,.,
O=C1N(Cc2cccc(Cl)c2)C[C@@H]2C[C@@H](c3cccn3-c3cccnc3)N3CCC[C@@]123,5,2,0,-6,2,78*,2,2,
CC1Sc2ccc(C(=O)N(CCc3ccccc3)Cc3ccccc3)cc2NC1=O (stereo unspecified),0,2,.,-1,3,83*,1,7,
CCc1ccc([C@H]2C(C(=O)O)=C[C@@H](CC)N2S(=O)(=O)c2ccc(C)cc2)cc1,2,-2,8,1,2,74*,4,1,
Cc1[nH]c(=S)c(C#N)c(-c2ccco2)c1C(=O)N(C)C,4,-1,0,7,6,6,.,.,
COCCNC(=O)CSc1nnc(NC(=O)C2CC(=O)N(c3ccccc3OC)C2)s1 (stereo unspecified),2,0,-5,1,7,0,.,.,
O=C1c2cccc3c(O)ccc(c23)C(=O)N1Cc1ccco1,-72,-3,12,-197,-104,95*,133*,116*,
COC(=O)[C@H](CC(C)C)NC(=O)c1cc2c(cn1)[nH]c1ccccc12,13,2,7,6,4,-3,.,.,
CCOC(=O)c1c(NC(=O)C2CCCO2)sc(C(=O)OC(C)(C)C)c1C (stereo unspecified),8,2,0,9,5,51*,2,5,
CCOc1ccccc1NC(=O)CCCn1cc([N+](=O)[O-])cn1,-2,-1,-12,4,-7,3,.,.,
O=S(=O)(c1ccccc1Br)N1CCC(O)(c2cccnc2)CC1,4,0,2,-2,-4,2,.,.,
Cc1ccc(/C=C2\SC(=S)N(Cc3ccccc3)C2=O)o1,1,4,-12,.,-3,-19,.,.,
O=C(Nc1ccc(N2CCCC2)cc1)c1ccc(Br)o1,4,43,-3,5,-7,81*,2,-1,
COc1ccc(OC)c2sc(NC(=O)c3ccc(Cl)s3)nc12,1,7,-12,2,-1,61*,6,0,
Cc1sc2ncn(CC(=O)N3CCCCC3)c(=O)c2c1S(=O)(=O)N1CCC(C)CC1,-3,0,-10,-5,-5,-1,.,.,
O=C(O)c1cc([N+](=O)[O-])ccc1-c1ccc([N+](=O)[O-])cc1C(=O)O,24,2,.,-10,-6,61*,4,2,
SMILES,STEP inh,LMPTP inh,Scp1 inh,Rpn11 inh,SUMO1 PPI mod,DNMT1 block,DNMT1 inh conf,DNMT1 interf,others
CCc1ccc(Cc2cnc(NC(=O)C3=NCCN3)s2)cc1,2,-2,-7,-2,-4,1,.,.,
COC(=O)c1ccccc1NC(=O)c1cc(-c2cccs2)on1,2,5,0,3,0,56*,3,-3,
C=CCN1C(=O)/C(=C2/Sc3ccccc3N2CC)SC1=S,-1,-1,-8,.,-2,4,.,.,
COc1ccc2nc(C)cc(SCC(=O)N/N=C/c3cccc4ccccc34)c2c1,3,26,-11,4,1,53*,3,-3,
Cc1ccc(-c2cc(C(F)F)n3ncc(C(=O)NCc4ccco4)c3n2)cc1,-2,0,6,-1,3,76*,0,-10,
O=C(COC(=O)c1ccccc1)Nc1ccc2[nH]c(=O)[nH]c2c1,-3,-1,-3,3,4,0,.,.,
COCCCC1CCN(C(=O)C2CCC(=O)N(Cc3cccc(F)c3)C2)CC1 (stereo unspecified),-1,-1,1,0,1,0,.,.,
Cn1c(-c2ccccc2)cc(=O)n1-c1ccccc1,1,0,-5,-3,4,70*,7,5,
O=C(Nc1ccc([N+](=O)[O-])cc1Cl)c1cccc([N+](=O)[O-])c1,-1,0,.,-4,-8,7,.,.,
CCOc1ccc(-c2nnc(SCC(=O)Nc3ccc4c(c3)c3ccccc3n4CC)n2N)cc1,-2,2,12,-2,7,59*,1,2,
CCc1cc2c(=O)n3c(nc2s1)-c1[nH]c2ccc(OC)cc2c1CC3,1,2,2,8,-2,76*,5,5,
COC(=O)c1ccc(-c2nc3cc(Cl)c(N)cc3s2)cc1,-2,-1,-4,6,1,56*,1,7,
COc1ccc(OC)c(C2CC(=O)Nc3c2c(=O)[nH]c2ncnn32)c1 (stereo unspecified),0,-3,-5,0,-2,0,.,.,
O=C(O)CN(C1CCCCC1)S(=O)(=O)c1ccc(F)cc1,0,1,0,-7,4,4,.,.,
Cc1ccc(C(=O)Nc2ccc(N3CCCC3)cc2)c(C)c1,4,14,-2,20,-9,54*,4,-1,
CC1=C(C(=O)Nc2ccc(C)cc2C)C(c2ccc(Cl)cc2)n2nc(C(=O)OC(C)C)nc2N1 (stereo unspecified),3,-3,-4,5,-3,57*,2,0,
